Entries after “also recorded” stand apart in the source; their conditions may differ. Read-outs that look alike come from different tables or passages of the source.
How the values were obtained:
κ opioid receptor [1] = target: T1, κ opioid receptor (Homo sapiens, UniProt P41145); assay: Opioid binding to κ receptor, [3H]U69,593, CHO membranes; conditions: for times less active than unsubstituted C10 bivalent ligand 10 at the κ receptor: binding affinity versus 10; for Selectivity μ/δ/κ: ratio of Ki values, κ = 1
T1 sequence (P41145 whole entry): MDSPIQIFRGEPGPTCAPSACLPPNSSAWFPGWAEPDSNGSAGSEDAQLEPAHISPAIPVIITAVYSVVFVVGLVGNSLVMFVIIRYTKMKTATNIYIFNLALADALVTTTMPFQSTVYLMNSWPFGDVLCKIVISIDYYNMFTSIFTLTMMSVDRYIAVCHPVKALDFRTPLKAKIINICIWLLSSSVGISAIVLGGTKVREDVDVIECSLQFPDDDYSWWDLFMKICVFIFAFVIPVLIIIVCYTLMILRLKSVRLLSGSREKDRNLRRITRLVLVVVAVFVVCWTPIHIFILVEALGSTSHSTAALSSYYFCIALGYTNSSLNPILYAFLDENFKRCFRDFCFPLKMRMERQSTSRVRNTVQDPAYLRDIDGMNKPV
Outline: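 Membranes from CHO cells stably expressing human κ opioid receptor were incubated 60 min at 25 °C in 50 mM Tris-HCl pH 7.5 with 1 nM (final) [3H]U69,593. […] Samples were filtered on glass-fibre filters presoaked ≥30 min in 0.1% polyethylenimine, washed three times with cold Tris buffer, and counted by scintillation. IC50 came from a log-probit least-squares fit, Ki from IC50/(1+S), and ratios from Ki values.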

μ opioid receptor [2] = target: T2, μ opioid receptor (Homo sapiens, UniProt P35372); assay: [35S]GTPγS binding mediated by the μ opioid receptor, agonist effects; type: biochemical; conditions: for Functional Activity at μ opioid receptor: [35S]GTPγS binding; for Emax (% stimulation) ± S.E.M., Mu Agonist Effects: CHO cells expressing μ opioid receptor
T2 sequence (P35372 whole entry): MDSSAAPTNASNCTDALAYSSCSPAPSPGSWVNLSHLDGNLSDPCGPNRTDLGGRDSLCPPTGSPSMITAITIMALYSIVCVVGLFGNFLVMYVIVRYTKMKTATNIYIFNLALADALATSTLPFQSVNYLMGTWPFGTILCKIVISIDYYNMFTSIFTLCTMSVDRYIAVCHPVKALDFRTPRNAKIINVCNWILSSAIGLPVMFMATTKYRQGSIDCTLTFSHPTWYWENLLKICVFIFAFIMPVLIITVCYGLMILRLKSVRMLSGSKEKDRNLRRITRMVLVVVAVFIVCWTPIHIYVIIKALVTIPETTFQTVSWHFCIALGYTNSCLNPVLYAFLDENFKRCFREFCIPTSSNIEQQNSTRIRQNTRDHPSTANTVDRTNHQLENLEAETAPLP

κ opioid receptor [3] = target: T1, κ opioid receptor; assay: [35S]GTPγS binding mediated by the kappa opioid receptor, agonist effects; type: biochemical; conditions: for Functional activity at κ opioid receptor: [35S]GTPγS binding
Outline: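 CHO cells expressing κ opioid receptor were incubated with test compound at 12 concentrations, and agonist-stimulated [35S]GTPγS binding was measured. EC50 and maximal stimulation (% stimulation) are reported with S.E.M.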

κ opioid receptor [4] = target: T1, κ opioid receptor; assay: [35S]GTPγS binding mediated by the kappa opioid receptor, antagonist effects; type: biochemical; conditions: for IC50 (nM) ± S.E.M., Kappa Antagonist Effects: binding stimulated with 100 nM U50,488; for Imax (% inhibition) ± S.E.M., Kappa Antagonist Effects: binding stimulated with 100 nM U50,488, set at 100% control
Outline: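 Antagonist mode in CHO cells expressing κ opioid receptor: [35S]GTPγS binding was stimulated with 100 nM U50,488, taken as 100% control binding. Inhibition of this stimulated binding by test compound was measured, and IC50 and maximal inhibition (% inhibition) are reported with S.E.M.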

μ opioid receptor [5] = target: T2, μ opioid receptor; assay: [35S]GTPγS binding mediated by the μ opioid receptor, antagonist effects; type: biochemical; conditions: binding stimulated with 200 nM DAMGO; for Imax (% inhibition) ± S.E.M., Mu Antagonist Effects: set at 100% control
κ opioid receptor [6] = target: T1, κ opioid receptor; conditions: ratio of Ki values, κ = 1; ref [2]; cited from earlier work
[7] = pH 7.4; ref [8]; cited from earlier work

| Compound | times less active than unsubstituted C10 bivalent ligand 10 at the κ receptor (κ opioid receptor [1]) | Functional Activity at μ opioid receptor (μ opioid receptor [2]) | Functional activity at κ opioid receptor (κ opioid receptor [3]) | IC50 (nM) ± S.E.M., Kappa Antagonist Effects (κ opioid receptor [4]) | Imax (% inhibition) ± S.E.M., Kappa Antagonist Effects (κ opioid receptor [4]) | Selectivity μ/δ/κ (κ opioid receptor [1]) | Emax (% stimulation) ± S.E.M., Mu Agonist Effects (μ opioid receptor [2]) [% stimulation] | Imax (% inhibition) ± S.E.M., Mu Antagonist Effects (μ opioid receptor [5]) | Emax (% stimulation) ± S.E.M., Kappa Agonist Effects (κ opioid receptor [3]; CHO cells expressing κ opioid receptor) [% stimulation] | IC50 (nM) ± S.E.M., Mu Antagonist Effects (μ opioid receptor [5]) | Selectivity μ/δ/κ (κ opioid receptor [6]) | times more stable than mono phenyl succinate [7] [times] |
| --- | --- | --- | --- | --- | --- | --- | --- | --- | --- | --- | --- | --- |
| CC(CCCCCCC(C)C(=O)Oc1ccc2c(c1)[C@@]13CCCC[C@H]1[C@@H](C2)N(CC1CCC1)CC3)C(=O)Oc1ccc2c(c1)[C@@]13CCCC[C@H]1[C@@H](C2)N(CC1CCC1)CC3 (stereo partly drawn) [4a, Bis((−)-N-cyclobutylmethylmorphinan-3-yl) 2,9-dimethyldecanedioate] | approximately 10 times | Partial Agonist | partial agonists; also recorded: κ agonists; also recorded: Agonist | No inhibition | No inhibition | – | – | – | – | – | – | – |
| CC(C)(CCCCCCC(C)(C)C(=O)Oc1ccc2c(c1)[C@@]13CCCC[C@H]1[C@@H](C2)N(CC1CCC1)CC3)C(=O)Oc1ccc2c(c1)[C@@]13CCCC[C@H]1[C@@H](C2)N(CC1CCC1)CC3 [4b, Bis((−)-N-cyclobutylmethylmorphinan-3-yl) 2,2,9,9-tetramethyldecanedioate] | approximately 10 times | Partial Agonist | partial agonists; also recorded: κ agonists; also recorded: Agonist | No inhibition | No inhibition | 1/32/1 | – | – | – | – | – | – |
| CC(CCCCCCC(C)C(=O)Oc1ccc2c(c1)[C@@]13CCCC[C@H]1[C@@H](C2)N(CC1CCC1)CC3)C(=O)O (stereo partly drawn) [7a, 2,9-Dimethyldecanedioic acid 10-((−)-N-cyclobutylmethylmorphinan-3-yl) ester] | – | Partial Agonist | κ agonists; also recorded: Agonist | No inhibition | No inhibition | 1/48/1 | – | – | – | – | – | – |
| CC(C)(CCCCCCC(C)(C)C(=O)Oc1ccc2c(c1)[C@@]13CCCC[C@H]1[C@@H](C2)N(CC1CCC1)CC3)C(=O)O [7b, 2,2,9,9-Tetramethyldecanedioic acid 10-((−)-N-cyclobutylmethylmorphinan-3-yl) ester] | – | – | – | – | – | 3/22/1 | – | – | – | – | – | – |
| Oc1ccc2c(c1)[C@@]13CCCC[C@H]1[C@@H](C2)N(CC1CCC1)CC3 [Butorphan, butorphan] | – | Partial Agonist | Agonist | – | – | – | 50 ± 2.5 | 50 ± 2.6 % inhibition | 80 ± 6.8 | – | – | – |
| O=C(O)CCCCCCCCC(=O)Oc1ccc2c(c1)[C@@]13CCCC[C@H]1[C@@H](C2)N(CC1CCC1)CC3 [compound 9, reference compound] | – | full μ agonist | κ agonists; also recorded: full agonist | No inhibition | No inhibition | – | – | No inhibition | – | No inhibition | – | – |
| O=C(CCCCCCCCC(=O)Oc1ccc2c(c1)[C@@]13CCCC[C@H]1[C@@H](C2)N(CC1CCC1)CC3)Oc1ccc2c(c1)[C@@]13CCCC[C@H]1[C@@H](C2)N(CC1CCC1)CC3 [compound 10, reference compound] | – | Partial Agonist | Agonist | No inhibition | No inhibition | – | 51 ± 6.5 | – | – | – | 2/90/1 | – |
| C=CCN1CC[C@]23c4c5ccc(OC(=O)CCCCCCCCC(=O)Oc6ccc7c(c6)[C@@]68CCCC[C@H]6C(C7)N(CC6CCC6)CC8)c4O[C@H]2CCC[C@H]3[C@H]1C5 [compound 11, reference compound] | – | Partial Agonist | κ agonists; also recorded: Agonist | No inhibition | No inhibition | – | – | – | – | – | – | – |
| CC(CC(=O)Oc1ccccc1)C(=O)O (stereo not drawn) [mono phenyl ester of 2-methylsuccinic acid] | – | – | – | – | – | – | – | – | – | – | – | 43 |

Source: PMC2788666 (Journal of medicinal chemistry, 2009)
